Assay results reported in ChEMBL document CHEMBL1157245, “Bromophenols coupled with methyl gamma-ureidobutyrate and bromophenol sulfates from the red alga Rhodomela confervoides” (J Nat Prod, 2006).

Legend:
Type in all cases: functional, cell-based
HCT-8 = test: Cytotoxicity against human HCT8 cells after 96 hrs by MTT assay; conditions: HCT-8, 96 h
Summary of the method: (§1)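 Cell lines from ATCC, grown in RPMI 1640 with 10% FBS plus penicillin/streptomycin at 37 °C, 5% CO2. Seeded at 1200 cells/well; compounds added 24 h later at five concentrations from DMSO stocks (final DMSO 0.1%), triplicate wells.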

BGC-823 = test: Cytotoxicity against human BGC823 cells after 96 hrs by MTT assay; conditions: BGC-823, 96 h; summary of the method: as §1
Bel-7402 = test: Cytotoxicity against human BEL-7402 cells after 96 hrs by MTT assay; conditions: Bel-7402, 96 h; summary of the method: as §1
A2780 = test: Cytotoxicity against human A2780 cells after 96 hrs by MTT assay; conditions: A2780, 96 h; summary of the method: as §1
A549 = test: Cytotoxicity against human A549 cells after 96 hrs by MTT assay; conditions: A549, 96 h; summary of the method: as §1

SMILES	IC50 (HCT-8)	IC50 (BGC-823)	IC50 (Bel-7402)	IC50 (A2780)	IC50 (A549)
COC(=O)CCCNC(=O)N(Cc1cc(O)c(O)c(Br)c1Br)Cc1cc(O)c(O)c(Br)c1Cc1cc(O)c(O)c(Br)c1Br	> 10 µg/mL	> 10 µg/mL	> 10 µg/mL	> 10 µg/mL	> 10 µg/mL
COC(=O)CCCNC(=O)NCc1cc(O)c(O)c(Br)c1Br	> 10 µg/mL	> 10 µg/mL	> 10 µg/mL	> 10 µg/mL	> 10 µg/mL
O=S(=O)(O)OCCc1cc(O)c(O)c(Br)c1Cc1cc(O)c(O)c(Br)c1Br	12.1 µM	15.1 µM	13.5 µM	> 16.9 µM	14.5 µM
COC(=O)CCCNC(=O)NCc1cc(O)c(O)c(Br)c1Cc1cc(O)c(O)c(Br)c1Br	> 10 µg/mL	> 10 µg/mL	> 10 µg/mL	> 10 µg/mL	> 10 µg/mL
O=S(=O)(O)OCCc1cc(O)c(O)c(Br)c1	18.8 µM	19.1 µM	20.4 µM	20.8 µM	18.5 µM
O=S(=O)(O)OCCc1cc(O)c(O)c(Br)c1Br	14.6 µM	14 µM	14.8 µM	9.4 µM	14.7 µM
OCCc1cc(O)c(O)c(Br)c1Br	15.4 µM	20.2 µM	19.4 µM	19.9 µM	19.7 µM
COC(=O)CCCN(Cc1cc(O)c(O)c(Br)c1Br)C(=O)NCc1cc(O)c(O)c(Br)c1Br	> 10 µg/mL	> 10 µg/mL	> 10 µg/mL	> 10 µg/mL	> 10 µg/mL
O=c1[nH]cc(F)c(=O)[nH]1 [FLUOROURACIL]	4.2 µM	5.4 µM	4.2 µM	5 µM	1.4 µM
